ChEMBL document CHEMBL1156675, “Synthesis and antituberculosis activity of new thiazolylhydrazone derivatives” (Eur J Med Chem, 2008)
In brackets after ≈: the same amount, converted by molar mass.

Key:
[1] = system: NIH3T3; assay: Cytotoxicity against mouse NIH3T3 cells after 24 hrs by MTT assay; assay type: cell-based; conditions: NIH3T3, 24 h
Procedure, shortened: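 NIH/3T3 cells grown in DMEM with 10% fetal calf serum, penicillin and streptomycin at 37 °C, 5% CO2. Plated at 5 × 10⁴ cells/ml, preincubated 24 h, then exposed to compounds (DMSO stocks diluted in medium, final DMSO <0.6%) for 24 h. MTT 0.5 mg/ml final, 4 h, 37 °C; formazan dissolved in DMSO, absorbance 540 nm. Triplicate wells; IC50 = concentration halving absorbance versus control.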

[2] = system: Mycobacterium tuberculosis; assay: Antitubercular activity against Mycobacterium tuberculosis H37Rv ATCC 27294 at 6.25 ug/ml by microplate alamar blue assay; assay type: functional
Procedure, shortened: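 Single-concentration primary screen at 6.25 against H37Rv in BACTEC 12B medium by Microplate Alamar Blue Assay, with results read as percent inhibition on a BACTEC 460 radiometric system. Positive BACTEC culture (GI ≥500) or McFarland No. 1 suspension was inoculated into drug vials and incubated at 37 °C with daily reads. Once the control GI reached ≥30, the daily ΔGI of drug and control vials was compared.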

[3] = system: Mycobacterium tuberculosis; assay: Antitubercular activity against Mycobacterium tuberculosis H37Rv ATCC 27294 by microplate alamar blue assay; assay type: functional

C/C(=N\Nc1nc(-c2ccc3c(c2)CCC3)cs1)c1ccc(Cl)c(Cl)c1
IC50 [1]: 110 µg/mL (≈ 273 µM)

C/C(=N\Nc1nc(-c2ccc3c(c2)CCC3)cs1)c1ccc(Cl)cc1
IC50 [1]: 120 µg/mL (≈ 326 µM)

C/C(=N\Nc1nc(-c2ccc3c(c2)CCC3)cs1)c1ccccc1
IC50 [1]: 200 µg/mL (≈ 600 µM)

C/C(=N\Nc1nc(-c2ccc3c(c2)CCC3)cs1)c1ccc(C)cc1
IC50 [1]: 49 µg/mL (≈ 141 µM)

COc1ccc(/C(C)=N/Nc2nc(-c3ccc4c(c3)CCC4)cs2)cc1
IC50 [1]: 180 µg/mL (≈ 495 µM)

C/C(=N\Nc1nc(-c2ccc3c(c2)CCC3)cs1)c1ccc([N+](=O)[O-])cc1
IC50 [1]: 90 µg/mL (≈ 238 µM)

CO[C@H]1/C=C/O[C@@]2(C)Oc3c(C)c(O)c4c(O)c(c(/C=N/N5CCN(C)CC5)c(O)c4c3C2=O)NC(=O)/C(C)=C\C=C\[C@H](C)[C@H](O)[C@@H](C)[C@@H](O)[C@@H](C)[C@H](OC(C)=O)[C@@H]1C [RIFAMPIN]
inhibition at 6.25 µg/mL [2]: 98% | MIC [3]: 0.25 µg/mL (≈ 0.304 µM)
